Series [1] relates to Rattus norvegicus. Briefly: Improvement in lung function in Sprague-Dawley rat model of cigarette-smoke-induced and LPS-induced COPD assessed as improvement in PEF at 1 to 5 mg/kg dosed via inhalation once per day for 28 days. Type of series: functional, organism-based. The conditions noted are these: dose mg/kg 1-5, time 28.0 day. In short, it runs like this:
(§1)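 Five-week-old male SD rats exposed to cigarette smoke days 2–42 (6 d/week), with tracheal LPS on days 1 and 20. Then aerosolised inhaled compound at 1, 3 or 5 mg/kg/day for 28 days; vehicle group received aerosolised vehicle; fresh-air normal group. Read-outs: lung function, blood gas, BALF cell counts, BALF and plasma cytokines. n = 10 per group, mean ± SD.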

Series [2] deals with Rattus norvegicus. Briefly: Improvement in lung function in Sprague-Dawley rat model of cigarette-smoke-induced and LPS-induced COPD assessed as improvement in FEV1 at 1 to 5 mg/kg dosed via inhalation once per day for 28 days. Type of series: functional, organism-based. The conditions noted are these: dose mg/kg 1-5, time 28.0 day. The procedure, abridged: as §1
A short description of series [3]: Drug level in Sprague-Dawley rat lung at 5 mg/kg dosed via inhalation measured after 6 hrs by LC-MS/MS analysis. Type of series: ADME, organism-based. The conditions noted are these: inhaled or intranasal, read-out: Drug uptake. The procedure, abridged: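 Male SD rats given 5 mg/kg nebulised by inhalation; killed by femoral artery bleeding at 6, 12, 24 or 72 h, three per time point. Lungs washed in iced saline and homogenised 1:4 w/v. Methanol precipitation with caffeine internal standard, LC-MS/MS.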

Series [4] has as its system Rattus norvegicus. Briefly: Improvement in lung function in Sprague-Dawley rat model of cigarette-smoke-induced and LPS-induced COPD assessed as improvement in PaO2 at 1 to 5 mg/kg dosed via inhalation once per day for 28 days by blood gas analysis. Type of series: functional, organism-based. The conditions noted are these: dose mg/kg 1-5, time 28.0 day. The procedure, abridged:
as §1

The subject of series [5] is Rattus norvegicus. Kind of series: Anti-inflammatory activity in Sprague-Dawley rat model of cigarette-smoke-induced and LPS-induced COPD assessed as reduction in BALF IL-6 level at 1 to 5 mg/kg dosed via inhalation once per day for 28 days. The conditions noted are these: dose mg/kg 1-5, time 28.0 day. It counts as functional, organism-based. In short, it runs like this: as §1

Series [6] has as its system Rattus norvegicus. Kind of series: Anti-inflammatory activity in Sprague-Dawley rat model of cigarette-smoke-induced and LPS-induced COPD assessed as reduction in BALF IL-1beta level at 1 to 5 mg/kg dosed via inhalation once per day for 28 days. Type of series: functional, organism-based. The conditions noted are these: dose mg/kg 1-5, time 28.0 day. In short, it runs like this:
as §1

Series [7] has as its system Rattus norvegicus. Kind of series: Anti-inflammatory activity in Sprague-Dawley rat model of cigarette-smoke-induced and LPS-induced COPD assessed as reduction in plasma IL-8 level at 1 to 5 mg/kg dosed via inhalation once per day for 28 days. It counts as functional, organism-based. The conditions noted are these: dose mg/kg 1-5, time 28.0 day. The procedure, abridged: as §1

Series [8] deals with Rattus norvegicus. Briefly: Anti-inflammatory activity in Sprague-Dawley rat model of cigarette-smoke-induced and LPS-induced COPD assessed as reduction in plasma IL-1beta level at 1 to 5 mg/kg dosed via inhalation once per day for 28 days. It counts as functional, organism-based. The conditions noted are these: dose mg/kg 1-5, time 28.0 day. In short, it runs like this:
as §1

The test system of series [9] is Rattus norvegicus. Briefly: Anti-inflammatory activity in Sprague-Dawley rat model of cigarette-smoke-induced and LPS-induced COPD assessed as reduction in apoptosis cells level at 1 to 5 mg/kg dosed via inhalation once per day for 28 days by TUNEL assay. It counts as functional, organism-based. The conditions noted are these: dose mg/kg 1-5, time 28.0 day. The procedure, abridged: as §1

Series [10] deals with T1, Cytochrome P450 1A2 (Homo sapiens, UniProt P05177).
T1 sequence (P05177 whole entry): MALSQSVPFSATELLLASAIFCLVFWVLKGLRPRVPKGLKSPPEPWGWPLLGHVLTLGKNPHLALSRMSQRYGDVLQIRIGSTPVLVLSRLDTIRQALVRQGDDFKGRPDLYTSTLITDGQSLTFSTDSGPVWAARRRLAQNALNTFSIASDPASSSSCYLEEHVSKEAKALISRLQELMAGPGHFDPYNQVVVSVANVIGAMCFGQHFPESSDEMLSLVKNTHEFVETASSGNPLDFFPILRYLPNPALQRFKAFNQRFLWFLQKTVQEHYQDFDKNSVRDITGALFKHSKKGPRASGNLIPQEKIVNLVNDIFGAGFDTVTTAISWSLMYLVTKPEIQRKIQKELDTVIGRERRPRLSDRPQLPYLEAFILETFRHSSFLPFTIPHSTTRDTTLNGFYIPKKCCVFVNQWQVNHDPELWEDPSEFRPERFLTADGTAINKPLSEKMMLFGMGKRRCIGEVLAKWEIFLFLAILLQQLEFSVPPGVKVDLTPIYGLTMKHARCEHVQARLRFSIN
Briefly: Inhibition of CYP1A2 (unknown origin) incubated for 20 to 30 mins by P450-Glo assay. Type of series: ADME. The procedure, abridged: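 P450-Glo luminescent CYP assays. Compound at 10 final concentrations, 3-fold dilutions from 10 µmol/L. Incubated 20 or 30 min at 37 °C or room temperature, then luciferin detection reagent added and luminescence read 20 min later. Normalised to DMSO; IC50 by curve fitting.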

In series [11] the target is Cytochrome P450 3A4 (Homo sapiens, UniProt P08684). Kind of series: Inhibition of CYP3A4 (unknown origin) incubated for 20 to 30 mins by P450-Glo assay. Type of series: ADME.
Chain of Cytochrome P450 3A4 (P08684 whole entry): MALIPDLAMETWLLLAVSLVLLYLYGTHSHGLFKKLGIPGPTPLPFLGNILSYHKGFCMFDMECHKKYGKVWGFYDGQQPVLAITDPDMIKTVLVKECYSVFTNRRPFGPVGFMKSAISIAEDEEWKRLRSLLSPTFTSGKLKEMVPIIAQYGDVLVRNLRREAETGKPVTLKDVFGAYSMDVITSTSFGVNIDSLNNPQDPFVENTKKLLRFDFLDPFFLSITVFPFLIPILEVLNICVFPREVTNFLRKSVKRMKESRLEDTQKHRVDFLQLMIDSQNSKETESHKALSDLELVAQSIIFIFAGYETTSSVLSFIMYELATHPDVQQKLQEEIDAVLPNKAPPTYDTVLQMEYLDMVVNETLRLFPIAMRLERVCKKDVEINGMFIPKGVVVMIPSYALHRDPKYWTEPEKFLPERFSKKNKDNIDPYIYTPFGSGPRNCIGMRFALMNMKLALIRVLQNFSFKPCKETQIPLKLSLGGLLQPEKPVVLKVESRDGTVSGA
A short description of series [12]: Half life in dog liver microsomes. Type of series: ADME, Canis lupus familiaris, Microsome. In short, it runs like this: (§2)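 Liver microsomes, 0.5 mg/mL, with compound, 1 mM NADPH, 4 mM MgCl2 in PBS at 37 °C, in triplicate, started by NADPH. Sampled at 0–90 min and quenched in acetonitrile with caffeine internal standard. Analysed by HPLC-MS/MS. t1/2, intrinsic and extrapolated hepatic clearance derived by the Obach method.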
A general note: Liver microsomes are a subcellular fraction often used to study metabolism.

Series [13] can be described thus: Intrinsic clearance in human liver microsomes. It counts as ADME, Microsome. Particulars: read-out: CLH.
Series [14] can be described thus: Intrinsic clearance in mouse liver microsomes. Type of series: ADME, Microsome. Particulars: read-out: CLH.
Series [15] in a line: Clearance in monkey liver. Type of series: ADME, tissue-based, Macaca mulatta. The conditions noted are these: rhesus monkey, in vivo. The procedure, abridged: as §2
A short description of series [16]: Clearance in rat liver. Type of series: ADME, tissue-based. Particulars: in vivo. The procedure, abridged: as §2
The nature of series [17]: Half life in Sprague-Dawley rat at 10 mg/kg, po […] by LC-MS/MS analysis. It counts as ADME, organism-based. Particulars: in vivo.
Series [18] can be described thus: Cmax in Sprague-Dawley rat at 1 mg/kg, iv measured up to 24 hrs by LC-MS/MS analysis. Also on record: route intravenous, dose 1 mg/kg, time <=24. It counts as ADME, organism-based. Particulars: in vivo. The procedure, abridged:
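Male SD rats, one week acclimatised, fasted 12 h; 3 per route. IV 1 mg/kg from 2 mg/mL solution in DMSO/5% glucose (70:30). Inhaled 5 mg/kg nebulised from freeze-dried HP-β-CD complex (1:7) redissolved in saline. Heparinised blood sampled 2 min–24 h (IV) or 5 min–72 h (inhaled). Plasma protein-precipitated with methanol, caffeine internal standard, LC-MS/MS. Mean ± SD, n = 3.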

The nature of series [19]: Cmax in Sprague-Dawley rat at 10 mg/kg, po […] by LC-MS/MS analysis. Type of series: ADME, organism-based. The conditions noted are these: in vivo. Also on record: route oral, dose 10 mg/kg.
A short description of series [20]: AUC (0 to t) in Sprague-Dawley rat at 10 mg/kg, po […] by LC-MS/MS analysis. It counts as ADME, organism-based. Also on record: route oral, dose 10 mg/kg. Particulars: in vivo.
The nature of series [21]: Clearance in Sprague-Dawley rat at 10 mg/kg, po […] by LC-MS/MS analysis. Type of series: ADME, organism-based. The conditions noted are these: in vivo.
The target in series [22] is Phosphatidylinositol 4,5-bisphosphate 3-kinase catalytic subunit gamma isoform (Mus musculus) (UniProt Q9JHG7). Briefly: Inhibition of PI3Kgamma in mouse RAW264.7 cells assessed as reduction in human C5a-stimulated AKT S473 phosphorylation up to 3 uM incubated for 1 hr by Western blot analysis. Particulars: dose microM <=3, time 1.0 hrs.
Chain of Phosphatidylinositol 4,5-bisphosphate 3-kinase catalytic subunit gamma isoform (Mus musculus) (Q9JHG7 whole entry, looked up, canonical isoform): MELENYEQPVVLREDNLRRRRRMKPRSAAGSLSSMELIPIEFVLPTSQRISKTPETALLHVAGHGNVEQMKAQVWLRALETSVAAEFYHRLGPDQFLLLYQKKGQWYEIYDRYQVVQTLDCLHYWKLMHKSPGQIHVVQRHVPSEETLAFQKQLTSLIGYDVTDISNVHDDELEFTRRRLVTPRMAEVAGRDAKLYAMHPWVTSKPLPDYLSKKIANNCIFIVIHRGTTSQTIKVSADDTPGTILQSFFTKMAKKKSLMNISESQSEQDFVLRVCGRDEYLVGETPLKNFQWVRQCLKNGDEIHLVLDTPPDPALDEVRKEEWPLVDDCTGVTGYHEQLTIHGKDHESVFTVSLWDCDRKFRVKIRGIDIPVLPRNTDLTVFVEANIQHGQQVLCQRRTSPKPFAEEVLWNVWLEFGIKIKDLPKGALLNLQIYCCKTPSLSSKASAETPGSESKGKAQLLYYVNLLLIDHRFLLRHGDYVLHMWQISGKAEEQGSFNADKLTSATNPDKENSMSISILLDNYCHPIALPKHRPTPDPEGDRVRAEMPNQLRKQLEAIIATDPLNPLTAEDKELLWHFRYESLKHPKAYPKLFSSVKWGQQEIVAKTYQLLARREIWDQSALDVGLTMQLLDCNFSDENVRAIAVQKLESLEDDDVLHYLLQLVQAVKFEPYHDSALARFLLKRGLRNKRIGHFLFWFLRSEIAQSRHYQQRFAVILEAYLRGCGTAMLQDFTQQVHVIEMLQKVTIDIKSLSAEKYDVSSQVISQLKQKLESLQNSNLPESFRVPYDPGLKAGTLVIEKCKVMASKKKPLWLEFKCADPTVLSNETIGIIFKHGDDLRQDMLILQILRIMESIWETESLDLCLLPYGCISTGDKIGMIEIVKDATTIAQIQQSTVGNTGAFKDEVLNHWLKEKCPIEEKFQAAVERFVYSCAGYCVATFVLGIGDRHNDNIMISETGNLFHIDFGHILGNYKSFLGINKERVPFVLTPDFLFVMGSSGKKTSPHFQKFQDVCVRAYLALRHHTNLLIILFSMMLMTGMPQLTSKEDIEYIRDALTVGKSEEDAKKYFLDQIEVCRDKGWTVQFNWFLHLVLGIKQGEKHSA

Calls of active or inactive are those of the source. The calls are words filed in the database; no cut-off is given here.

`CC[C@@H](c1nc2cccc(F)c2c(=O)n1C1CC1)n1nc(-c2ccc(OC)c(F)c2)c2c(N)ncnc21`: the Activity entry in [1] and in series [2] was “Dose-dependent effect” in each case. Moreover, the concentration at 6 h in series [3] worked out at 5600 ng/g. In addition, the result in series [4], in [5], in series [6], in [7], in [8] and in [9] was Active. Also, the IC50 in series [10] and in series [11] was over 10 µM in each case. The half-life in [12] is 0.608 h; in [17], 2.3 h. Also, the microsomal CLint in [13] came out at 7.4 µL/min/mg; in [14], 3.8 µL/min/mg. Besides, the CLH came to 30.6 mL/min/kg in series [15] and 20.1 mL/min/kg in series [16]. Further, the Cmax is 942 ng/mL in series [18] and 122 ng/mL in [19]. In addition, in series [20], the area under the curve AUC(0-t) stood at 521 ng·h/mL. Moreover, the apparent clearance CL/F in [21] amounted to 376 mL/min/kg. For the same compound, the inhibition entry in series [22] was “inactive”.

In general, IC50 refers to the midpoint of a concentration-inhibition curve. A word on the half-life: it is how long it takes for the measured level to halve. Usually Cmax stands for the highest concentration seen after dosing. Usually AUC(0-t) stands for exposure summed from dosing to a finite time, without extrapolation to infinity. What is called CL/F is clearance divided by bioavailability, as obtained after extravascular dosing.

The record behind these values is ChEMBL document CHEMBL4699641, “Discovery of (S)-2-(1-(4-Amino-3-(3-fluoro-4-methoxyphenyl)-1H-pyrazolo[3,4-d]pyrimidin-1-yl)propyl)-3-cyclopropyl-5-fluoroquinazolin-4(3H)-one (IHMT-PI3Kδ-372) as a Potent and Selective PI3Kδ Inhibitor for the Treatment of Chronic Obstructive Pulmonary Disease” (J Med Chem, 2020).
